Compound activity (PubChem)
Compounds with a hit are over-represented: about 2.3% of the library has one in this group of screens.
ROMK primary – ROMK potassium channel modulators, primary screen, cell-based, thallium flux, MLSMR library; ATP-sensitive inward rectifier potassium channel 1 (Homo sapiens), P48048; 2% of 130,000 active; B-score at 10 µM; Tet-inducible ROMK, thallium flux fluorescence; actives lie on both sides;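 active = signal ratio slope over the read window, or its plate-corrected B-score, at least 3 SD from the plate mean, either direction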;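 also: B-score of the F/F0 ratio slope over 7 to 12 s after thallium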
Target sequence (P48048 whole entry, looked up): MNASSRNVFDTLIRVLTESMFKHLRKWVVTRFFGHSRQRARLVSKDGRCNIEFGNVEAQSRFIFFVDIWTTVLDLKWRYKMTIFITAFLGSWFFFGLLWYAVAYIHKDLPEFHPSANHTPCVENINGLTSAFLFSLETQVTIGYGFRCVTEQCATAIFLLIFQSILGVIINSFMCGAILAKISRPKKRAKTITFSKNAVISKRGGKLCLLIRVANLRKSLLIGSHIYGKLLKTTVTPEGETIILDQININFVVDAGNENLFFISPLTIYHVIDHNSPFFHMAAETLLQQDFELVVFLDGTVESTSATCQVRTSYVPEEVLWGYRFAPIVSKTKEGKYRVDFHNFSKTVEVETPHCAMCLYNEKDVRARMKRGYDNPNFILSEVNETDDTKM
sdo1 growth – growth rescue of sdo1-depleted yeast, primary screen, S. cerevisiae, bone marrow failure model | S. cerevisiae sdo1-depleted JHY4D growth rescue, OD600 30 h; stronger effect = higher value; pdr5 snq2 efflux-pump mutant strain | 0.21% of 140,000 active | AID 817, 2007 | z-score at 10 µM;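 active = z-score above 3 at both the 24 hr and the 30 hr optical density reads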;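 also: z-score against mean and SD of all compound wells on the same plate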
ABCG2 block – ABCG2 efflux pump inhibitors, primary screen, multiplex with ABCB1, IgMXP3 cells, flow cytometry; 0.1% of 190,000 active; JC-1 efflux; inhibition, % at 6.6 µM;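 active = inhibition above 80%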;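 also: 0% = DMSO and 100% = nicardipine control wells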
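Incubation: cells with compound and JC-1, 10 min at 25 °C, rotating, no wash / Test system: IgMXP3 (ABCG2) plus far-red-tagged CCRF-Adr (ABCB1) cells / Compound dosing: one concentration, 6.6 µM final / Also added: JC-1 fluorescent substrate / Evaluation: efflux inhibition in percent versus controls / Detection: flow cytometry, 530 nm JC-1 signal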
Insulin prom up – insulin promoter activators in MIN6 cells, imaging, high-content screening, mouse beta cells; AID 1625, 2009; MIN6 insulin promoter-GFP reporter; stronger effect = higher value; 0.3% of 190,000 active; z-score at 5 µM;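 active = z-score above 3 at 5 µM with at least 500 cells counted in the well; inconclusive = wells under 500 cells, flagged as cytotoxic or low count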
Autophagy mod – autophagy modulators in MEF cells, primary screen, imaging, high-content, MEF GFP-LC3 | 0.98% of 190,000 active | MEF GFP-LC3 puncta imaging; test concentration mostly 10 µM | calls only at 10 µM (by protocol);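 active = percentage of spot-positive cells more than 3 SD above its plate mean, without a fluorescence outlier flag or 80% toxicity; inconclusive = no clear call, values can overlap the other calls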;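 also: spot-positive cell cutoff set from DMSO-treated cells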
ABCB1 inh – ABCB1 efflux pump inhibitors, primary screen, cell-based, multiplex, flow cytometry, ABCG2 counter-screen | AID 1326, 2008 | 0.067% of 190,000 active | inhibition, % at 6.6 µM | CCRF-Adr cells, JC-1 efflux; in the data active = inhibition above about 40%;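 also: 0% = vehicle and 100% = reference inhibitor; higher value means more JC-1 retained so stronger ABCB1 efflux block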
ROMK hit retest – ROMK channel modulator hit retest, confirmation, cell-based, thallium flux, duplicate, resupplied hits; shares compounds with ROMK primary; fluorescence ratio; stronger effect = lower value; normalized thallium flux (F/F0 slope) at 10 µM; 54% of 3,000 active; AID 1917, 2009;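 active = Flux at 10 µM at least 3 SD below or above vehicle control mean in one or both replicates; inconclusive = no clear call, values can overlap the other calls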
* hit, by the source's call; i = inactive; ? = inconclusive; . = no result shown; + = active, no number.

SMILES	ROMK primary	sdo1 growth	ABCG2 block	Insulin prom up	Autophagy mod	ABCB1 inh	ROMK hit retest
CCOC(=O)C1(Cc2ccccc2C(F)(F)F)CCN(Cc2ccon2)CC1	.	.	.	-0.19	.	.	.
O=C(CC1(O)C(=O)Nc2ccccc21)c1ccccc1O (stereo not drawn)	.	0.71	4	0.4	i	1	.
CCOC(=O)c1cnc2c(C)cccc2c1NCc1ccco1	-1.3	-0.26	4	0.06	i	1	.
O=C(CN1CCN(Cc2ccccc2Cl)C1=O)NCCCN1CCOCC1	0.81	.	.	0.15	.	.	.
CCN1C(=O)S/C(=C/c2c(OCc3ccc(C(=O)O)cc3)ccc3ccccc23)C1=O	3.9*	-0.96	-2	0.08	i	-1	0.091
O=C1CCC/C(=N\NC(=O)c2ccc(COc3ccccc3-c3ccccc3)cc2)C1	-5.5*	.	0	-0.19	i	0	0.078
Cc1ccc(NNc2c(C)nc3ccccc3nc2=O)cc1	2.7*	.	3	0.12	i	0	0.11*
COc1ccc(C2C=C(c3ccc(Br)cc3)Nc3nc(N4C(=O)CCC4=O)nn32)cc1 (stereo not drawn)	.	1.4	1	-0.35	i	2	.
O=C(CCn1c2c(c3ccccc31)CCCC2)NNC(=O)c1ccccc1C(=O)O	.	.	.	0.22	.	.	0.079
CN(C)CC(C)(C)CNC(=O)CC1C(=O)NCCN1Cc1ccc(-c2ccccc2)cc1 (stereo not drawn)	-1.2	.	3	.	i	0	.
[O-]/[N+](=C\c1ccncc1)c1ccccc1	.	0.68	2	0.02	i	0	0.083
CCN1CCN(c2c(/C=C3\SC(=S)N(Cc4ccco4)C3=O)c(C)c(C#N)c(=O)n2C)CC1	.	.	.	.	.	.	0.048*
O=C(N/N=C/c1c(Nc2cccc(C(F)(F)F)c2)nc2ccccn2c1=O)c1ccccc1[N+](=O)[O-]	.	-0.2	0	-0.6	i	0	.
N#Cc1c(N)n(CCOC(=O)c2cccc(Br)c2)c2nc3ccccc3nc12	-1.4	-0.41	8	-0.12	i	0	0.089
CC(CSc1nc2ccccc2s1)Cn1c(N2CCCC2)nc2c1c(=O)[nH]c(=O)n2C (stereo not drawn)	-3.1*	-1	13	-0.58	i	7	0.06*
COc1ccccc1N(C)S(=O)(=O)c1ccc(C(=O)OCC(=O)c2c[nH]c3ccccc23)cc1	.	-0.97	-1	0.55	i	0	.
Clc1ccc(CN2C3=NCCN3c3ccccc32)cc1Cl	-2.8*	-0.75	2	-2.5	i	1	0.06*
O=C(CN(C(=O)Cn1nnc(-c2cccs2)n1)c1ccc2c(c1)OCCO2)NC1CCCCC1	.	0.26	3	-0.47	i	2	.
O=Cc1ccc(-c2ccccc2OC(F)(F)F)o1	3.8*	0.61	0	-1.1	i	0	0.11*
COc1cc(NC(=O)CN2CCN(c3ccccc3O)CC2)c(C)cc1[N+](=O)[O-]	-4.4*	-0.32	5	0.97	i	0	0.049*
CCCCCCCCCCCCCCCCn1cc[n+](C)c1	-2.2	.	-1	?	+	0	0.065*
COc1ccc(OCC(N)=O)cc1	.	.	-2	0.72	i	0	0.084
COCCN(Cc1cc2cc3c(cc2nc1Cl)OCO3)C(=O)c1ccc(C)cc1	0.11	.	4	1.2	i	1	.
CCOc1ccc(Cc2noc3c2C(=O)CC(C)(C)C3)cc1OCC	-0.85	.	-1	-0.08	i	1	.
COc1ccc2c(c1)nc(N)n2Cc1ccccc1	-3*	0.24	0	.	i	0	0.053*
SMILES	ROMK primary	sdo1 growth	ABCG2 block	Insulin prom up	Autophagy mod	ABCB1 inh	ROMK hit retest
Cc1ccc2[nH]c3c(N4CCCCCC4)ncnc3c2c1	-4*	-2	8	-3.6	i	1	0.058*
CCC(=O)Nc1nc(-c2ccccc2)ns1	-0.77	0.58	1	.	i	0	.
COc1cccc(-c2nnc(-c3ccccc3NC(=O)c3ccc(C(C)(C)C)cc3)o2)c1	.	.	.	0.12	.	.	.
CCOC(=O)N1CCN(C(=O)c2noc(C(C)C)c2[N+](=O)[O-])CC1	1.9	1.9	5	0.27	i	1	0.079
CC(=O)Cc1nsc(NC(=O)c2ccc(-c3ccc(Cl)cc3Cl)o2)n1	.	-1	-2	-0.11	i	0	.
CC(=O)N1C(=O)C(=C2C=C(C)OC(C)=C2)c2ccccc21	.	-1.7	8	-0.61	i	1	0.062*
Cc1ccc(C)c(N2CCN(S(=O)(=O)c3ccc4c(c3)CCC(=O)N4)CC2)c1	0.039	-0.25	31	0.93	i	4	.
Cc1cc(/C=N/n2cnnc2)c(C)n1-c1ccc(Cl)cc1Cl	3.2*	0.3	1	.	i	1	?
Cc1ccc(CC(=O)NC(C)CCc2ccccc2)cc1 (stereo not drawn)	.	-0.81	4	-0.2	i	1	.
O=C1NN(c2ccccc2)C(=O)/C1=C/c1ccc(Sc2cccc3ccccc23)o1	-3.9*	-0.11	-7	-0.49	i	-1	0.067*
COc1ccc(CCNC(=O)C2CC(c3cc(C(F)(F)F)cc(C(F)(F)F)c3)=NO2)cc1 (stereo not drawn)	.	.	.	-0.53	.	.	.
CC1(C)Cc2c(C#N)c(N3CCN(C(=O)c4ccccc4Cl)CC3)nc(-c3ccco3)c2CS1	-1.8*	-1.8	0	0.1	i	0	0.089
Cc1ccc(C(C)C)c(OCC(=O)NN=C(CCl)CCl)c1	-4.6*	.	.	-0.52	.	.	0.06*
COc1cc(/C=C2/C(=O)ON=C2c2ccccc2)ccc1O	-6.8*	-0.36	-3	-0.2	i	-1	0.044*
COc1cc2c(cc1OC)CN(CCC(=O)c1ccc(Br)cc1)CC2	-4*	.	0	-0.23	i	0	?
COc1ccc(NC(=O)C2CCC(CNc3c(N4CCCCC4)c(=O)c3=O)CC2)cc1OC (stereo not drawn)	.	0.03	2	0.65	i	1	.
COc1ccc(OC)c(C2=C[N+](=O)C(C)(C)C(C)(C)N2[O-])c1	4.6*	0.88	1	.	i	0	0.088
CCOC(=O)N1CCC(NC(=O)c2cc(S(=O)(=O)N3CCCC3)cn2C)CC1	.	0.3	1	0.45	i	0	.
N#C/C(=C\c1ccc(Cl)c([N+](=O)[O-])c1)c1ccccn1	-6.9*	.	18	0.73	i	1	0.053*
O=C(/C=C/c1ccc(F)cc1)N1CCCc2ccccc21	-2.4*	.	15	-0.15	i	-1	?
COc1cccc(-c2cc(C(=O)NCCN3CCOCC3)no2)c1	.	-0.65	4	0.36	i	1	.
